{"data": "Measurements collected from several papers", "target": "Tyrosine-protein kinase FRK (FRK, Homo sapiens, UniProt P42685)", "note": "Protocols differ between the studies behind these lines."}
{"Structure (SMILES)": "O=C(Nc1cnn(-c2csc(C(=O)NC3COC3)c2)c1)Nc1c(F)cccc1Cl", "read-out": "enzyme activity", "action": "inhibitor", "tested at": "5 µM", "endpoint": "remaining activity", "result": "95.6%"}
{"Structure (SMILES)": "CC(C)(O)[C@H]1CC[C@H](Nc2ccc3ncc(-c4cccc(C(F)(F)F)c4)n3n2)CC1", "read-out": "enzyme activity", "action": "inhibitor", "tested at": "1 µM", "endpoint": "remaining activity", "result": "57.7%"}
{"Structure (SMILES)": "C[C@@]1(Cc2ccc(C#N)cc2)C(=O)N(c2cc(Cl)cc(Cl)c2)c2ncc(C(=O)NC3(c4nc(C5CCC5)no4)CC3)n21", "read-out": "cell-free assay", "method": "competition with immobilised ligand", "tested at": "1 µM", "endpoint": "remaining binding", "result": "81%"}
{"Structure (SMILES)": "COc1cc(Cl)c(C(=O)N[C@@H](CN[C@H]2CC[C@@H](N)CC2)Cc2ccc(C#N)cc2)cc1-c1ccc(CN[C@H](C)c2ccc(C)cc2)o1", "read-out": "enzyme activity", "action": "inhibitor", "tested at": "1 µM", "endpoint": "remaining activity", "result": "99%"}
{"Structure (SMILES)": "CC(=O)N1CCC(c2ccc(C(=O)NC3=NCCN3)cc2C(F)(F)F)CC1", "read-out": "cell-free assay", "method": "competition with immobilised ligand", "tested at": "1 µM", "endpoint": "remaining binding", "result": "97%"}
{"Structure (SMILES)": "Nc1ncnc2occ(-c3ccc(NC(=O)Nc4cc(C(F)(F)F)ccc4F)cc3)c12", "read-out": "cell-free assay", "action": "inhibitor", "tested at": "20 µM", "endpoint": "remaining signal", "result": "0.15%"}
{"Structure (SMILES)": "COc1cc2c(Nc3ccc(Br)cc3F)ncnc2cc1OCC1CCN(C)CC1", "read-out": "cell-free assay", "tested at": "0.5 µM", "endpoint": "remaining signal", "result": "79.5%"}
{"Structure (SMILES)": "CCN(CC)CCNC(=O)c1c(C)[nH]c(/C=C2\\C(=O)Nc3ccc(F)cc32)c1C", "read-out": "enzyme activity", "action": "inhibitor", "tested at": "10 µM", "endpoint": "inhibition", "result": "93%"}
{"Structure (SMILES)": "CN1CC(Oc2cnc(C#N)cc2-c2ccn3nc(NC(=O)C4CC4)cc3c2)C1", "read-out": "enzyme activity", "action": "inhibitor", "tested at": "1 µM", "endpoint": "inhibition", "result": "0%"}
{"Structure (SMILES)": "CN([C@@H]1CCc2c(CC(=O)O)c3cc(S(C)(=O)=O)ccc3n2C1)S(=O)(=O)c1ccc(F)cc1", "read-out": "cell-free assay", "method": "competition with immobilised ligand", "tested at": "1 µM", "endpoint": "remaining binding", "result": "100%"}
{"Structure (SMILES)": "CC(C)(C)c1nc2c(s1)c1nc(N)ncc1c1ccc(NS(=O)(=O)c3c(F)cccc3F)c(F)c12", "read-out": "enzyme activity", "action": "inhibitor", "method": "radiometric", "tested at": "1 µM", "endpoint": "remaining activity", "result": "103%"}
{"Structure (SMILES)": "CC(=O)Nc1c(C(C)=O)c(=O)n(C)c2nc(-c3ccc(Cl)cc3Cl)c(-c3ccc(Cl)cc3)cc12", "read-out": "cell-free assay", "method": "competition with immobilised ligand", "tested at": "1 µM", "endpoint": "remaining binding", "result": "100%"}
{"Structure (SMILES)": "COc1cc2nccc(Oc3ccc(NC(=O)c4c5n(n(-c6ccc(F)cc6)c4=O)CCCC5)cc3)c2cc1OC", "read-out": "enzyme activity", "action": "inhibitor", "tested at": "0.1 µM", "endpoint": "inhibition", "result": "86%"}
{"Structure (SMILES)": "COc1cc2ncnc(Nc3ccc(Oc4ccccc4)cc3C)c2cc1OC", "read-out": "enzyme activity", "action": "inhibitor", "tested at": "1 µM", "endpoint": "inhibition", "result": "63%"}
{"Structure (SMILES)": "Cc1cc(NC(=O)c2cccc3cc(-c4cccc5[nH]nc(N)c45)ccc23)ccc1F", "read-out": "enzyme activity", "action": "inhibitor", "tested at": "0.1 µM", "endpoint": "activity vs control", "result": "67%"}
{"Structure (SMILES)": "O=C1NC(=O)c2cc(Nc3ccc(F)cc3)c(Nc3ccc(F)cc3)cc21", "read-out": "cell-free assay", "tested at": "0.5 µM", "endpoint": "remaining signal", "result": "97.2%"}
{"Structure (SMILES)": "Cc1nc(N2CC[C@@H](O)C2)ncc1-c1cc(C(F)(F)F)cc2[nH]ncc12", "read-out": "cell-free assay", "method": "competition with immobilised ligand", "tested at": "1 µM", "endpoint": "remaining binding", "result": "98%"}
{"Structure (SMILES)": "O=C1Nc2ccc(Cl)cc2C1=Cc1cc(Cl)c(O)c(Cl)c1", "read-out": "cell-free assay", "tested at": "0.5 µM", "endpoint": "remaining signal", "result": "70.3%"}
{"Structure (SMILES)": "C[C@@H]1CN(c2cc(-c3n[nH]c4ccc(OC5(C)CC5)cc34)ncn2)C[C@H](C)O1", "read-out": "cell-free assay", "method": "competition with immobilised ligand", "tested at": "0.1 µM", "endpoint": "remaining binding", "result": "100%"}
{"Structure (SMILES)": "CNC(=O)c1cc2c(Oc3ccc(NC(=O)C4(C(=O)Nc5ccc(F)cc5)CC4)cc3)ccnc2cc1OC", "read-out": "enzyme activity", "action": "inhibitor", "method": "radiometric", "tested at": "1 µM", "endpoint": "inhibition", "result": "99%"}
{"Structure (SMILES)": "Cc1ccc(Nc2nccc(N(C)c3ccc4c(C)n(C)nc4c3)n2)cc1S(N)(=O)=O", "read-out": "cell-free assay", "tested at": "0.5 µM", "endpoint": "remaining signal", "result": "58.1%"}
{"Structure (SMILES)": "CCOCCn1cc(C(=O)Nc2ccc(-n3nc(-c4cccnc4)cc3C(F)(F)F)cn2)ccc1=O", "read-out": "cell-free assay", "method": "competition with immobilised ligand", "tested at": "1 µM", "endpoint": "remaining binding", "result": "100%"}
